# In ChEMBL document CHEMBL3763129 (Bioorg Med Chem Lett, 2016):
# The source made the active and inactive calls. The calls are words filed in the database; no cut-off is given here.
# Biological target: Proto-oncogene tyrosine-protein kinase Src (Homo sapiens) (UniProt P12931)
# Assay: Binding affinity to Src kinase SH2 domain (unknown origin) at 100 uM by STD-NMR spectroscopy
# Settings: not given
# Summary of the method: (§1)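 STD-NMR on recombinant SH2 (SUMO-fusion expressed in E. coli Rosetta2, Ni-purified, tag cleaved) in 100% D2O with trace DMSO-d6; 50 ms Gaussian saturation pulse, saturation and delay times 5.0 s, 16 scans with 720 averages; ligand/protein ratio 5:1 or 20:1 depending on compound.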
row,SMILES,Activity
1,OC[C@@H]1O[C@H](n2cnc3c(NCc4ccco4)ncnc32)[C@H](O)[C@@H]1O,Active

# Test system: MIA PaCa-2
# Assay: Antiproliferative activity against human MIAPaCa2 cells assessed as cell viability at 0.01 to 10 uM after 48 and 72 hrs by MTS assay
# Format: functional, cell-based
# Settings: not given
row,SMILES,Activity
1,OC[C@@H]1O[C@H](n2cnc3c(NCc4ccco4)ncnc32)[C@H](O)[C@@H]1O,Active
2,O=C(Nc1ccc(C(=O)O)cc1)Nc1ccc(-c2nc(N3CCOCC3)nc(N3CCOCC3)n2)cc1,Active

# Test system: not listed separately
# Assay: Cytotoxicity against human MCF10A cells assessed as cell viability at 10 uM after 48 hrs by MTS assay
# Format: cell-based
# Settings: mcf-10a
row,SMILES,Activity
1,OC[C@@H]1O[C@H](n2cnc3c(NCc4ccco4)ncnc32)[C@H](O)[C@@H]1O,Toxic
2,Cc1nc2ccccn2c1-c1csc(Nc2ccc(C(=O)O)cc2)n1,Toxic
3,O=C1COc2ccc(C(=O)/C=C/c3cc(F)cc4c3OCOC4)cc2N1,Toxic
4,N#Cc1ccc(Cc2cnc(NC(=O)CCc3ccc4c(c3)OCO4)s2)cc1,Toxic
5,O=C(Nc1ccc(C(=O)O)cc1)Nc1ccc(-c2nc(N3CCOCC3)nc(N3CCOCC3)n2)cc1,Toxic
6,COc1ccc(-c2n[nH]c(NC(=O)c3cccc(S(=O)(=O)N4CCc5ccccc54)c3)n2)cc1,Toxic

# Biological target: T1, Calmodulin/Proto-oncogene tyrosine-protein kinase Src (Homo sapiens) (UniProt P12931+P0DP23)
# Assay: Inhibition of human CaM/Src kinase SH2 domain interaction assessed as apparent association of CaM-Src kinase SH2 domain at 10 fold excess compound concentration by isothermal titration calorimetry
# Format: protein assay
# Settings: not given
# Summary of the method: (§2)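 ITC at 27°C: SH2 (0.02mM) premixed with compound in DMSO in cell, titrated with CaM (0.2mM, DMSO matched), 20µl per injection, 300 s spacing; both proteins dialyzed overnight in 10mM Bis-Tris pH6.5, 50mM NaCl, 1mM CaCl2, 0.1mM TCEP; recombinant proteins from E. coli, SUMO tag removed.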
row,SMILES,Ka
1,O=C(Nc1ccc(C(=O)O)cc1)Nc1ccc(-c2nc(N3CCOCC3)nc(N3CCOCC3)n2)cc1,2.49 ×10⁶ /M

# Biological target: Calmodulin-1 (Homo sapiens) (UniProt P0DP23)
# Assay: Binding affinity to human calmodulin by isothermal titration calorimetry
# Settings: not given
row,SMILES,Activity
1,OC[C@@H]1O[C@H](n2cnc3c(NCc4ccco4)ncnc32)[C@H](O)[C@@H]1O,inactive
2,Cc1nc2ccccn2c1-c1csc(Nc2ccc(C(=O)O)cc2)n1,inactive
3,O=C1COc2ccc(C(=O)/C=C/c3cc(F)cc4c3OCOC4)cc2N1,inactive
4,O=C(Nc1ccc(C(=O)O)cc1)Nc1ccc(-c2nc(N3CCOCC3)nc(N3CCOCC3)n2)cc1,inactive

# Biological target: Proto-oncogene tyrosine-protein kinase Src (Homo sapiens) (UniProt P12931)
# Assay: Binding affinity to Src kinase SH2 domain (unknown origin) at 25 uM by STD-NMR spectroscopy
# Settings: not given
# Summary of the method: as §1
row,SMILES,Activity
1,O=C(Nc1ccc(C(=O)O)cc1)Nc1ccc(-c2nc(N3CCOCC3)nc(N3CCOCC3)n2)cc1,Active

# Biological target: T1, Calmodulin/Proto-oncogene tyrosine-protein kinase Src (Homo sapiens)
# Assay: Inhibition of human CaM/Src kinase SH2 domain interaction assessed as apparent association of CaM-Src kinase SH2 domain at 25 fold excess compound concentration by isothermal titration calorimetry
# Format: protein assay
# Settings: not given
# Summary of the method: as §2
row,SMILES,Ka
1,OC[C@@H]1O[C@H](n2cnc3c(NCc4ccco4)ncnc32)[C@H](O)[C@@H]1O,2.03 ×10⁶ /M

# Test system: MIA PaCa-2
# Assay: Cytotoxicity against human MIAPaCa2 cells at 1 to 50 uM after 8 days by CellTiter Glo assay
# Format: functional, cell-based
# Settings: not given
# Summary of the method: (§3)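 3D microtumors: 10K MiaPaCa-2 cells in ice-cold HuBiogel (3 mg/ml), 2 mm beads polymerized 5 min at 37C, cultured up to 14 days in DMEM/10% FBS; compound 1–50 µM added every other day (final 5% FBS, 0.5% DMSO); media or DMSO controls; day 1, 7, 14 Calcein-AM (1.0µM) live imaging; proliferation by CellTiter Glo relative to DMSO; 6–8 beads/group.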
row,SMILES,Activity
1,O=C1COc2ccc(C(=O)/C=C/c3cc(F)cc4c3OCOC4)cc2N1,Active

# Test system: ASPC1
# Assay: Antiproliferative activity against human AsPC1 cells assessed as cell viability at 10 uM after 48 hrs by MTS assay
# Format: functional, cell-based
# Settings: not given
row,SMILES,Activity
1,OC[C@@H]1O[C@H](n2cnc3c(NCc4ccco4)ncnc32)[C@H](O)[C@@H]1O,Active
2,Cc1nc2ccccn2c1-c1csc(Nc2ccc(C(=O)O)cc2)n1,Active
3,O=C1COc2ccc(C(=O)/C=C/c3cc(F)cc4c3OCOC4)cc2N1,Active
4,CC/C(=C(\c1ccccc1)c1ccc(OCCN(C)C)cc1)c1ccccc1,Active
5,Cc1ccc(Cc2cnc(NC(=O)c3ccc(-n4ccnc4)cc3)s2)cc1,Active
6,N#Cc1ccc(Cc2cnc(NC(=O)CCc3ccc4c(c3)OCO4)s2)cc1,Active
7,O=C(Nc1ccc(C(=O)O)cc1)Nc1ccc(-c2nc(N3CCOCC3)nc(N3CCOCC3)n2)cc1,Active
8,COc1ccc(-c2n[nH]c(NC(=O)c3cccc(S(=O)(=O)N4CCc5ccccc54)c3)n2)cc1,Active

# Test system: BXPC-3
# Assay: Antiproliferative activity against human BxPC3 cells assessed as cell viability at 0.01 to 10 uM after 48 and 72 hrs by MTS assay
# Format: functional, cell-based
# Settings: not given
row,SMILES,Activity
1,OC[C@@H]1O[C@H](n2cnc3c(NCc4ccco4)ncnc32)[C@H](O)[C@@H]1O,Active
2,O=C(Nc1ccc(C(=O)O)cc1)Nc1ccc(-c2nc(N3CCOCC3)nc(N3CCOCC3)n2)cc1,Active

# Test system: BXPC-3
# Assay: Antiproliferative activity against human BxPC3 cells assessed as cell viability at 10 uM after 48 hrs by MTS assay
# Format: functional, cell-based
# Settings: not given
row,SMILES,Activity
1,OC[C@@H]1O[C@H](n2cnc3c(NCc4ccco4)ncnc32)[C@H](O)[C@@H]1O,Active
2,Cc1nc2ccccn2c1-c1csc(Nc2ccc(C(=O)O)cc2)n1,Active
3,O=C1COc2ccc(C(=O)/C=C/c3cc(F)cc4c3OCOC4)cc2N1,Active
4,CC/C(=C(\c1ccccc1)c1ccc(OCCN(C)C)cc1)c1ccccc1,Active
5,Cc1ccc(Cc2cnc(NC(=O)c3ccc(-n4ccnc4)cc3)s2)cc1,Active
6,N#Cc1ccc(Cc2cnc(NC(=O)CCc3ccc4c(c3)OCO4)s2)cc1,Active
7,O=C(Nc1ccc(C(=O)O)cc1)Nc1ccc(-c2nc(N3CCOCC3)nc(N3CCOCC3)n2)cc1,Active
8,COc1ccc(-c2n[nH]c(NC(=O)c3cccc(S(=O)(=O)N4CCc5ccccc54)c3)n2)cc1,Active

# Test system: MIA PaCa-2
# Assay: Cytotoxicity against human MIAPaCa2 cells at 1 to 50 uM after 8 days by calcein-AM staining based fluorescence analysis
# Format: functional, cell-based
# Settings: not given
# Summary of the method: as §3
row,SMILES,Activity
1,O=C1COc2ccc(C(=O)/C=C/c3cc(F)cc4c3OCOC4)cc2N1,Active

# Test system: not listed separately
# Assay: Cytotoxicity against human MCF10A cells assessed as cell viability at 0.01 to 10 uM after 48 and 72 hrs by MTS assay
# Format: cell-based
# Settings: mcf-10a
row,SMILES,Activity
1,OC[C@@H]1O[C@H](n2cnc3c(NCc4ccco4)ncnc32)[C@H](O)[C@@H]1O,Toxic
2,O=C(Nc1ccc(C(=O)O)cc1)Nc1ccc(-c2nc(N3CCOCC3)nc(N3CCOCC3)n2)cc1,Toxic

# Test system: MIA PaCa-2
# Assay: Antiproliferative activity against human MIAPaCa2 cells assessed as cell viability at 10 uM after 48 hrs by MTS assay
# Format: functional, cell-based
# Settings: not given
row,SMILES,Activity
1,OC[C@@H]1O[C@H](n2cnc3c(NCc4ccco4)ncnc32)[C@H](O)[C@@H]1O,Active
2,Cc1nc2ccccn2c1-c1csc(Nc2ccc(C(=O)O)cc2)n1,Active
3,O=C1COc2ccc(C(=O)/C=C/c3cc(F)cc4c3OCOC4)cc2N1,Active
4,CC/C(=C(\c1ccccc1)c1ccc(OCCN(C)C)cc1)c1ccccc1,Active
5,Cc1ccc(Cc2cnc(NC(=O)c3ccc(-n4ccnc4)cc3)s2)cc1,Active
6,N#Cc1ccc(Cc2cnc(NC(=O)CCc3ccc4c(c3)OCO4)s2)cc1,Active
7,O=C(Nc1ccc(C(=O)O)cc1)Nc1ccc(-c2nc(N3CCOCC3)nc(N3CCOCC3)n2)cc1,Active
8,COc1ccc(-c2n[nH]c(NC(=O)c3cccc(S(=O)(=O)N4CCc5ccccc54)c3)n2)cc1,Active

# Test system: ASPC1
# Assay: Antiproliferative activity against human AsPC1 cells assessed as cell viability at 0.01 to 10 uM after 48 and 72 hrs by MTS assay
# Format: functional, cell-based
# Settings: not given
row,SMILES,Activity
1,OC[C@@H]1O[C@H](n2cnc3c(NCc4ccco4)ncnc32)[C@H](O)[C@@H]1O,Active
2,O=C(Nc1ccc(C(=O)O)cc1)Nc1ccc(-c2nc(N3CCOCC3)nc(N3CCOCC3)n2)cc1,Active
